ChEMBL document CHEMBL2150999, “Design, synthesis and biological evaluation of benzo[e][1,2,4]triazin-7(1H)-one and [1,2,4]-triazino[5,6,1-jk]carbazol-6-one derivatives as dual inhibitors of beta-amyloid aggregation and acetyl/butyryl cholinesterase” (Eur J Med Chem, 2012)
Values after ≈ are worked out from the molar mass of the structure shown. Active and inactive are the calls of the source. The calls are words filed in the database; no cut-off is given here.

How the values were obtained:
[1] = Inhibition of HFIP-induced amyloid beta (1-40) aggregation after 2 hrs by thioflavin T fluorescence method
Procedure, shortened: (§1)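 Pre-monomerized Aβ1-40 (HFIP-dissolved, lyophilized) at 30 µM in PBS (0.01 M, NaCl 0.1 M, pH 7.4) with 2% HFIP and 10% DMSO, coincubated with compound in triplicate at 25 °C for 2 h. Sample mixed with 25 µM ThT in 0.025 M phosphate pH 6.0; excitation 440 nm, emission 485 nm. Peptide-free blanks subtracted; % inhibition versus control. Primary screen at 100 µM. IC50 from 5–7 concentrations (200–0.01 µM) tested in duplicate, three independent experiments.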

[2] = biological target: Cholinesterase (Equus caballus, UniProt P81908); assay: Inhibition of equine serum BChE using butyrylthiocholine iodide as substrate after 20 mins by Ellman's method
Procedure, shortened: (§2)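 Enzyme (eel AChE 463 U/mg or equine serum BChE 13 U/mg) in 0.1 M phosphate buffer pH 8.0 with DTNB, preincubated with inhibitor 20 min at 25 °C. Then acetylthiocholine or butyrylthiocholine iodide added; absorbance rise at 412 nm read 5.0 min at 25 °C. DMSO below 1%. IC50 from nonlinear regression of response/log(concentration), six to seven concentrations, 1×10^-8 to 1×10^-4 M. Means of three independent experiments.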

[3] = Inhibition of amyloid beta (1-42) aggregation at 100 uM measured at 8 hrs and 24 hrs by thioflavin T fluorescence method
Procedure, shortened: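 Aβ1-42 (30 µM) in PBS/10% DMSO at 37 °C, alone or with compound at 100 µM. ThT fluorescence (ex 440, em 485 nm) read at 8 h and 24 h, reported in arbitrary units; mean ± SEM of three independent experiments.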

[4] = biological target: Acetylcholinesterase (Electrophorus electricus) (UniProt O42275); assay: Inhibition of electric eel AChE using acetylthiocholine iodide as substrate at 10 uM after 20 mins by Ellman's method
[5] = biological target: Cholinesterase (Equus caballus) (UniProt P81908); assay: Inhibition of equine serum BChE using butyrylthiocholine iodide as substrate at 10 uM after 20 mins by Ellman's method
[6] = Inhibition of HFIP-induced amyloid beta (1-40) aggregation at 100 uM after 2 hrs by thioflavin T fluorescence method; procedure, shortened: as §1
[7] = Inhibition of amyloid beta (1-40) fibrillation assessed as extended fibrillar weft formation at 50 uM after 7 days by TEM analysis
Procedure, shortened: (§3)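 Aβ1-40 (50 µM) in PBS/10% ethanol, with compound at 10 or 50 µM, incubated at 37 °C for up to 10 days. Aliquots taken at 7 days were applied to carbon-coated grids and negatively stained with 2% w/v uranyl acetate. Imaged by TEM at 60 kV and 39 000-fold magnification, compared with self-aggregating control.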

[8] = Inhibition of amyloid beta (1-40) beta-sheet transition assessed as decrease in beta-sheet level after 7 days by CD spectroscopic analysis relative to control
Procedure, shortened: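 Aβ1-40 (50 µM) in PBS with 10% ethanol, alone or with compound (10 or 50 µM), incubated at 37 °C without agitation. CD spectra 195–250 nm were recorded at room temperature in a 0.1 cm cell, with buffer/ethanol or inhibitor blank baseline subtracted. Absolute ellipticity at 215 nm was followed over time and expressed relative to the control plateau.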

[9] = Aqueous solubility of the compound in PBS buffer; type: physicochemical
Procedure, shortened: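 Preliminary solubility in the incubation medium (PBS with up to 10% ethanol cosolvent) measured by UV spectroscopy; used to set the maximum soluble test concentration.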

[10] = Inhibition of amyloid beta (1-40) fibrillation assessed as isolated fibrillar aggregates formation at 10 uM after 7 days by TEM analysis; procedure, shortened: as §3
[11] = biological target: Acetylcholinesterase (Electrophorus electricus, UniProt O42275); assay: Inhibition of electric eel AChE using acetylthiocholine iodide as substrate after 20 mins by Ellman's method; procedure, shortened: as §2
Acetylcholinesterase, sequence (O42275 whole entry): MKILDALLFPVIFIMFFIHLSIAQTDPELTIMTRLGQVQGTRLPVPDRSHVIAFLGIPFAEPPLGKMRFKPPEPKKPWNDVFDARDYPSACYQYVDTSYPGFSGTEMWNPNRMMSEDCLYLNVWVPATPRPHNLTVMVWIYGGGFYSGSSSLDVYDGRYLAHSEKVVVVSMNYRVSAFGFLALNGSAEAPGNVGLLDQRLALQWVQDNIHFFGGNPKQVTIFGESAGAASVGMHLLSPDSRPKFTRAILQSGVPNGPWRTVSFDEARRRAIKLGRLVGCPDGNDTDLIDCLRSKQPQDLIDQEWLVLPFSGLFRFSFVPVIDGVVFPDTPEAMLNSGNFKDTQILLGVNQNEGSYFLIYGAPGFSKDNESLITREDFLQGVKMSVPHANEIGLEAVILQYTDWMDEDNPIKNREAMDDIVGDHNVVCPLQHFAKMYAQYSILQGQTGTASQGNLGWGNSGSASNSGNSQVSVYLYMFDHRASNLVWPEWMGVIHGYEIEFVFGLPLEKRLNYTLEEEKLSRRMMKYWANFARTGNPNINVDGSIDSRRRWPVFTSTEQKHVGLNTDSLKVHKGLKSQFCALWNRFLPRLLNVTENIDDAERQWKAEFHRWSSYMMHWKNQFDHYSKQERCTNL

Acetylcholinesterase (Electrophorus electricus), sequence (O42275 24-633 limits assumed): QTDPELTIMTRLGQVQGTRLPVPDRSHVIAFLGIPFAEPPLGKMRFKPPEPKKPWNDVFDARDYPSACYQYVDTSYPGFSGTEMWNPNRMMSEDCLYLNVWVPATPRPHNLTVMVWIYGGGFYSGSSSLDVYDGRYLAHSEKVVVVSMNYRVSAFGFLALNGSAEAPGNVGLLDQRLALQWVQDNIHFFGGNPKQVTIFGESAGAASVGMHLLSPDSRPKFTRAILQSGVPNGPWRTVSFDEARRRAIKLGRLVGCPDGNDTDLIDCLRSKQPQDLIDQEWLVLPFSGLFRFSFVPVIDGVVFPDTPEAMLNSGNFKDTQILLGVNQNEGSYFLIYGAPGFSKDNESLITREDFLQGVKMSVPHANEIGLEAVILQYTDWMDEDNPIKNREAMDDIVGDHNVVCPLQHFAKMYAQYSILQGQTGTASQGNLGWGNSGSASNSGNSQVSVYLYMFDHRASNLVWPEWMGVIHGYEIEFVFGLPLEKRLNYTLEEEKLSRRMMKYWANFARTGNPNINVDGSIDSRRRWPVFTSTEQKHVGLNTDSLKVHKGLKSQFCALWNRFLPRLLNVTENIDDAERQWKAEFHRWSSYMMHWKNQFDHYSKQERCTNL
Cholinesterase (Equus caballus), sequence (P81908 whole entry): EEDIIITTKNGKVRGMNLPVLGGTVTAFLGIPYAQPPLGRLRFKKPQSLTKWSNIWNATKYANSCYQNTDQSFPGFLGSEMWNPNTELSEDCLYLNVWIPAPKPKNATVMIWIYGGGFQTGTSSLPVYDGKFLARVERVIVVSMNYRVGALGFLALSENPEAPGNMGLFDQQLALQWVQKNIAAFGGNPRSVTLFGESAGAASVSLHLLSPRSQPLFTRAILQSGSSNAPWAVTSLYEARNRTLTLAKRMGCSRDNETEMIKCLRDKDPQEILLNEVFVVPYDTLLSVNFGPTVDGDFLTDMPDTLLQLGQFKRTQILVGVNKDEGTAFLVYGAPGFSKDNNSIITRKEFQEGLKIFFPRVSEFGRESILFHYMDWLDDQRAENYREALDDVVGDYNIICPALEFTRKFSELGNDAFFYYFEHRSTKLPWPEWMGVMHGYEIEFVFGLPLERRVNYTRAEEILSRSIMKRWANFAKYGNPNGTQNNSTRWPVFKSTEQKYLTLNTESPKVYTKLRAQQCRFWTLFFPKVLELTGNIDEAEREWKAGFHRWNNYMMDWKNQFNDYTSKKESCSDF
Cholinesterase, sequence (P81908 whole entry): as above

CN(CCCCCCCCN(C)c1cc2nc(-c3ccccc3)nn3c4ccccc4c(c1=O)c23)Cc1ccccc1
IC50 [1]: 1400 nM | IC50 [2]: 25 nM | inhibition [3]: Active | inhibition [4]: 55%

O=c1cc2n(-c3ccccc3)nc(-c3ccccc3)nc-2cc1N1CCCc2ccccc21
IC50 [1]: 6700 nM | inhibition [5]: 10% | inhibition [4]: 41%

CC1CCCCN1c1cc2nc(-c3ccccc3)nn(-c3ccccc3)c-2cc1=O (stereo not given)
IC50 [1]: 370 nM | inhibition [3]: Active | inhibition [5]: 22% | inhibition [4]: 0%

O=c1cc2n(-c3ccccc3)nc(-c3ccccc3)nc-2cc1N1CCSCC1
inhibition [6]: 62% | inhibition [5]: 0% | inhibition [4]: 42%

O=c1cc2n(-c3ccccc3)nc(-c3ccccc3)nc-2cc1N1CCc2ccccc2C1
inhibition [6]: 68% | inhibition [5]: 14% | inhibition [4]: 47%

O=c1ccc2nc(-c3ccccc3)nn3c4ccccc4c1c23
inhibition [7]: Active | inhibition [8]: inactive | IC50 [1]: 6100 nM | solubility [9]: 50 µM (≈ 14.9 µg/mL) | inhibition [3]: Active | inhibition [5]: 59% | inhibition [4]: 46%

O=c1c(N2CCCC2)cc2nc(-c3ccccc3)nn3c4ccccc4c1c23
IC50 [1]: 2000 nM | inhibition [5]: 52% | inhibition [4]: 44%

CN(C)CCCN(C)c1cc2nc(-c3ccccc3)nn(-c3ccccc3)c-2cc1=O
inhibition [6]: 45% | inhibition [5]: 18% | inhibition [4]: 46%

O=c1cc2n(-c3ccccc3)nc(-c3ccccc3)nc-2cc1N1CCOCC1
inhibition [6]: 48% | inhibition [5]: 0% | inhibition [4]: 42%

CC1CCCN(c2cc3nc(-c4ccccc4)nn4c5ccccc5c(c2=O)c34)C1 (stereo not given)
IC50 [1]: 5500 nM | inhibition [5]: 53% | inhibition [4]: 27%

CN(c1ccccc1)c1cc2nc(-c3ccccc3)nn(-c3ccccc3)c-2cc1=O
inhibition [6]: 51% | inhibition [5]: 11% | inhibition [4]: 57%

CC1CC(C)CN(c2cc3nc(-c4ccccc4)nn(-c4ccccc4)c-3cc2=O)C1 (stereo not given)
IC50 [1]: 1200 nM | inhibition [5]: 18% | inhibition [4]: 46%

O=c1c(O)c(-c2ccc(O)c(O)c2)oc2cc(O)cc(O)c12
inhibition [3]: Active

COc1cc2nc(-c3ccccc3)nn(-c3ccccc3)c-2cc1=O
inhibition [6]: 60% | inhibition [5]: 15% | inhibition [4]: 47%

O=c1cc2n(-c3ccccc3)nc(-c3ccccc3)nc-2cc1Nc1ccccc1
inhibition [6]: 13% | inhibition [5]: 9% | inhibition [4]: 57%

CN(CCCCCCCCNc1cc2nc(-c3ccccc3)nn3c4ccccc4c(c1=O)c23)Cc1ccccc1
inhibition [6]: 60% | inhibition [5]: 25% | inhibition [4]: 46%

O=c1ccc2nc(-c3ccccc3)nn(-c3ccccc3)c-2c1
inhibition [6]: 39% | inhibition [5]: 27% | inhibition [4]: 47%

O=c1cc2n(-c3ccccc3)nc(-c3ccccc3)nc-2cc1N1CCCC1
inhibition [6]: 68% | inhibition [5]: 15% | inhibition [4]: 54%

CCN(CC)c1cc2nc(-c3ccccc3)nn(-c3ccccc3)c-2cc1=O
IC50 [1]: 17000 nM | inhibition [5]: 19% | inhibition [4]: 55%

CC1CCN(c2cc3nc(-c4ccccc4)nn(-c4ccccc4)c-3cc2=O)CC1
inhibition [6]: 68% | inhibition [5]: 11% | inhibition [4]: 48%

O=c1cc2n(-c3ccccc3)nc(-c3ccccc3)nc-2cc1N1CCC(c2ccccc2)CC1
IC50 [1]: 1500 nM | inhibition [5]: 10% | inhibition [4]: 35%

O=c1cc2n(-c3ccccc3)nc(-c3ccccc3)nc-2cc1N1CCN(Cc2ccccc2)CC1
inhibition [6]: 61% | inhibition [5]: 18% | inhibition [4]: 56%

CN(Cc1ccccc1)c1cc2nc(-c3ccccc3)nn3c4ccccc4c(c1=O)c23
IC50 [1]: 4100 nM | inhibition [5]: 26% | inhibition [4]: 53%

O=c1cc2n(-c3ccccc3)nc(-c3ccccc3)nc-2cc1Sc1ccccc1
inhibition [6]: 42% | inhibition [5]: 6% | inhibition [4]: 49%

CN(CCCCCN(C)c1cc2nc(-c3ccccc3)nn(-c3ccccc3)c-2cc1=O)Cc1ccccc1
inhibition ([8]; concentration not given here): 40% | IC50 [1]: 1400 nM | IC50 [2]: 1900 nM | solubility [9]: 10 µM (≈ 5.18 µg/mL) | inhibition [10]: Active | inhibition [3]: Active | IC50 [11]: 1500 nM

CN(c1cc2nc(-c3ccccc3)nn(-c3ccccc3)c-2cc1=O)C1CCCCC1
IC50 [1]: 4000 nM | inhibition [5]: 37% | inhibition [4]: 55%

CN1CCN(c2cc3nc(-c4ccccc4)nn(-c4ccccc4)c-3cc2=O)CC1
inhibition [6]: 55% | inhibition [5]: 12% | inhibition [4]: 55%

O=c1c(N2CCC(c3ccccc3)CC2)cc2nc(-c3ccccc3)nn3c4ccccc4c1c23
IC50 [1]: 3900 nM | inhibition [5]: 11% | inhibition [4]: 48%

CN(CCCCCCCCN(C)c1cc2nc(-c3ccccc3)nn(-c3ccccc3)c-2cc1=O)Cc1ccccc1
IC50 [1]: 65000 nM | IC50 [2]: 310 nM | inhibition [4]: 50%

O=c1cc2n(-c3ccccc3)nc(-c3ccccc3)nc-2cc1N1CCCCCC1
IC50 [1]: 2800 nM | inhibition [5]: 47% | inhibition [4]: 46%

CCN(Cc1ccccc1)c1cc2nc(-c3ccccc3)nn(-c3ccccc3)c-2cc1=O
IC50 [1]: 2100 nM | inhibition [5]: 13% | inhibition [4]: 53%

CCN(CC)c1cc2nc(-c3ccccc3)nn3c4ccccc4c(c1=O)c23
IC50 [1]: 1400 nM | inhibition [5]: 54% | inhibition [4]: 46%

CC1CCCN(c2cc3nc(-c4ccccc4)nn(-c4ccccc4)c-3cc2=O)C1 (stereo not given)
IC50 [1]: 730 nM | inhibition [5]: 25% | inhibition [4]: 55%

CN(CCCCCCCCNc1cc2nc(-c3ccccc3)nn(-c3ccccc3)c-2cc1=O)Cc1ccccc1
IC50 [1]: 21000 nM | inhibition [5]: 28% | inhibition [4]: 45%

CN(C)CCCN(C)c1cc2nc(-c3ccccc3)nn3c4ccccc4c(c1=O)c23
IC50 [1]: 7600 nM | IC50 [2]: 4000 nM | inhibition [4]: 49%

COc1cc2nc(-c3ccccc3)nn3c4ccccc4c(c1=O)c23
inhibition [6]: 33% | inhibition [5]: 11% | inhibition [4]: 52%

O=c1cc2n(-c3ccccc3)nc(-c3ccccc3)nc-2cc1N1CCCCC1
IC50 [1]: 7100 nM | inhibition [5]: 7% | inhibition [4]: 39%

CN(Cc1ccccc1)c1cc2nc(-c3ccccc3)nn(-c3ccccc3)c-2cc1=O
IC50 [1]: 1000 nM | inhibition [5]: 22% | inhibition [4]: 56%

O=c1cc2n(-c3ccccc3)nc(-c3ccccc3)nc-2cc1N1CCN(c2ccccc2)CC1
inhibition [6]: 53% | IC50 [11]: 2200 nM | inhibition [5]: 15%
